Experimental data: ChEMBL document CHEMBL4680305, “Synthesis and biological evaluation of all possible inosine-mixed cyclic dinucleotides that activate different hSTING variants” (Bioorg Med Chem, 2021)
Activity calls are given as the source filed them. The calls are words filed in the database; no cut-off is given here.

test system: HEK293T; assay: Activation of human STING R232H mutant expressed in HEK293T cells assessed as increase IFN-beta activity at 5 uM […] by dual-luciferase reporter gene assay; type: cell-based; conditions: filed as activator
How it was run: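 HEK293T cells were co-transfected using polyjet with pcDNA3.1-hSTING R232H (50 ng), pGL3-IFNβ firefly reporter (400 ng) and pGL4.74-Rluc-TK (50 ng). After 24 h, cells were stimulated with 5 µM CDN for 30 min in digitonin buffer (10 µg/mL digitonin, 1 mM ATP, 0.1 mM GTP, HEPES/KCl/MgCl2), then put back in normal medium. Lysates were taken 12 h later for dual-luciferase readout; mean ± s.e.m., n = 5.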

Compound	Activity
Nc1ncnc2c1ncn2[C@@H]1O[C@@H]2COP(=O)(O)O[C@@H]3[C@H](O)[C@@H](COP(=O)(O)O[C@@H]1[C@@H]2O)O[C@H]3n1cnc2c(O)ncnc21	Active
O=c1ccn([C@@H]2O[C@@H]3COP(=O)(O)O[C@@H]4[C@H](O)[C@@H](COP(=O)(O)O[C@@H]2[C@@H]3O)O[C@H]4n2cnc3c(=O)[nH]cnc32)c(=O)[nH]1	Active
Nc1ncnc2c1ncn2[C@@H]1O[C@@H]2COP(=O)(O)O[C@H]3[C@@H](O)[C@H](n4cnc5c(O)ncnc54)O[C@@H]3COP(=O)(O)O[C@@H]1[C@@H]2O	Active
Nc1ccn([C@@H]2O[C@@H]3COP(=O)(O)O[C@@H]4[C@H](O)[C@@H](COP(=O)(O)O[C@@H]2[C@@H]3O)O[C@H]4n2cnc3c(=O)[nH]cnc32)c(=O)n1	Active
O=c1[nH]cnc2c1ncn2[C@@H]1O[C@@H]2COP(=O)(O)O[C@@H]3[C@H](O)[C@@H](COP(=O)(O)O[C@@H]1[C@@H]2O)O[C@H]3n1cnc2c(=O)[nH]cnc21	Active
Nc1nc2c(ncn2[C@@H]2O[C@@H]3COP(=O)(O)O[C@@H]4[C@H](O)[C@@H](COP(=O)(O)O[C@@H]2[C@@H]3O)O[C@H]4n2cnc3c(=O)[nH]cnc32)c(=O)[nH]1	Active
Nc1ncnc2c1ncn2[C@@H]1O[C@@H]2COP(=O)(O)O[C@@H]3[C@H](O)[C@@H](COP(=O)(O)O[C@H]2[C@H]1O)O[C@H]3n1cnc2c(=O)[nH]cnc21	Active
Nc1ccn([C@@H]2O[C@@H]3COP(=O)(O)O[C@H]4[C@@H](O)[C@H](n5cnc6c(=O)[nH]cnc65)O[C@@H]4COP(=O)(O)O[C@@H]2[C@@H]3O)c(=O)n1	Active
O=c1[nH]cnc2c1ncn2[C@@H]1O[C@@H]2COP(=O)(O)O[C@@H]3[C@H](O)[C@@H](COP(=O)(O)O[C@H]2[C@H]1O)O[C@H]3n1cnc2c(=O)[nH]cnc21	Active

test system: not listed separately; assay: Stability of compound in presence of 20% FBS; conditions: not given
How it was run: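 CDN at 0.1 µg/µL was incubated at 37 °C in 20% FBS with 20 mM PBS pH 7.4 and 5 mM MgCl2, against a water control. Aliquots taken at various time points were quenched with EDTA pH 8.0 and centrifuged. They were analysed by HPLC with UV at 254 nm, using 10 mM TEAA/MeCN mobile phase at 25 °C.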

Compound	Stability
Nc1ncnc2c1ncn2[C@@H]1O[C@@H]2COP(=O)(O)O[C@H]3[C@@H](O)[C@H](n4cnc5c(O)ncnc54)O[C@@H]3COP(=O)(O)O[C@H]2[C@H]1O	Stable

biological target: Stimulator of interferon genes protein (Homo sapiens, UniProt Q86WV6); assay: Binding affinity to wild-type human STING-CTD (139-379) expressed in Escherichia coli BL21(D Escherichia ) cells by isothermal titration calorimetry; conditions: not given
Sequence (Q86WV6 whole entry): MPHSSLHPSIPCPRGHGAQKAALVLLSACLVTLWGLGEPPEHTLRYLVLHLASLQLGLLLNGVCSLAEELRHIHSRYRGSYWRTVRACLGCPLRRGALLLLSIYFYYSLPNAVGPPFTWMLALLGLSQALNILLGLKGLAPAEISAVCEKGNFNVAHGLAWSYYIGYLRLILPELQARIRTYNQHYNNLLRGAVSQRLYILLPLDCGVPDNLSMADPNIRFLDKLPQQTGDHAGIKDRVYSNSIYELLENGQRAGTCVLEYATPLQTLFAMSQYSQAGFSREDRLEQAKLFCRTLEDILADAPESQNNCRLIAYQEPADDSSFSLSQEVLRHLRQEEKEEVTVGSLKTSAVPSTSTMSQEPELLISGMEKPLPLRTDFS

Kd [µM]	Compound
19.5	O=c1[nH]cnc2c1ncn2[C@@H]1O[C@@H]2COP(=O)(O)O[C@H]3[C@@H](O)[C@H](n4cnc5c(=O)[nH]cnc54)O[C@@H]3COP(=O)(O)O[C@H]2[C@H]1O
